Results: ChEMBL document CHEMBL1123129, “Hypolipidemic activity of indan-1,3-dione derivatives in rodents” (J Med Chem, 1985)

Key:
Mus musculus [1] = assay: In Vivo effect for the hypolipidemic activity on Hepatic lipoprotein lipase in CF1 mice after 16 days administered orally at a dose of 10 mg/kg; format: functional; conditions: route oral
Procedure, shortened: (§1)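 CF1 male mice are dosed orally at 10–60 mg/kg per day for 16 days, with 1% CMC as the control vehicle. Liver is homogenized at 10% in 0.25 M sucrose + 0.001 M EDTA, pH 7.2. Enzymes are assayed by literature methods, with Lowry protein. Activity is given as % of control (X ± SD, N = 6), with p from Student's t test.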

Mus musculus [2] = species: Mus musculus; assay: In Vitro evaluation for the CF1 liver enzyme activity on phosphatidate phosphohydrolase at concentration 200 uM
Procedure, shortened: (§2)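 Mouse liver enzymes assayed in vitro on 10% homogenates of CF1 male mouse liver, with test drug added at 50–200 μM. Each enzyme follows a published procedure. Protein is measured by Lowry. Activity is given as % of untreated control (X ± SD, N = 6).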

[3] = target: T1, 3-hydroxy-3-methylglutaryl-coenzyme A reductase (Mus musculus) (UniProt Q01237); assay: In Vitro evaluation for the CF1 liver enzyme activity on HMG-CoA reductase at concentration 100 uM
T1 sequence (whole entry): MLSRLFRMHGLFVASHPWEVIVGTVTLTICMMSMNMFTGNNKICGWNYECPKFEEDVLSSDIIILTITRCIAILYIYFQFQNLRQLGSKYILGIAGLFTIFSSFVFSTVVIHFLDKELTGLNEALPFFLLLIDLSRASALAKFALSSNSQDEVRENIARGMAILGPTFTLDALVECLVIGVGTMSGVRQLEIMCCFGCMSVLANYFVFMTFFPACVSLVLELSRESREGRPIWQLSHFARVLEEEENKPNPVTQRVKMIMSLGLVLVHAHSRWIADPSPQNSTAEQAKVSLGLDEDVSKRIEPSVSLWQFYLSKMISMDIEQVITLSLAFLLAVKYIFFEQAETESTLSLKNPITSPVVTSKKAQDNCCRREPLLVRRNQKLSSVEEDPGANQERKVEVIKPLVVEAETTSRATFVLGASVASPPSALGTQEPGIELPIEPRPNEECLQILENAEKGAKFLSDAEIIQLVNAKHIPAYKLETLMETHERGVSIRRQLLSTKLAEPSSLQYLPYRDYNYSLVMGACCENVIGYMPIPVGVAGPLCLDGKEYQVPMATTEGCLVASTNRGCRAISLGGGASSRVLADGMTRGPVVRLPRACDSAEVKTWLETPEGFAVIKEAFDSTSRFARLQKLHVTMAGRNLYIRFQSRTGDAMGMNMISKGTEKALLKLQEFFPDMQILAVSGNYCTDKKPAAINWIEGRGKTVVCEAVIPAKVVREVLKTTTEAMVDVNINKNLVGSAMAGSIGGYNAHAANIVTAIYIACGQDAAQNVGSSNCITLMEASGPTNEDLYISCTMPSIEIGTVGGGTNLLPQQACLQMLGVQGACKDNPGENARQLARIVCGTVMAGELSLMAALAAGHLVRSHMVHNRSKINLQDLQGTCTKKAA
Procedure, shortened: (§3)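 Liver was taken from CF1 male mice and made into 10% homogenates, which were incubated with test compound at 50, 100 or 200 µM. Each enzyme was assayed by its literature method, and protein was measured by Lowry. N = 6. Activity is expressed as % of untreated control ± SD.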

Mus musculus [4] = species: Mus musculus; assay: In Vitro evaluation for the CF1 liver enzyme activity on Mitochondrial citrate exchange at concentration 200 uM; format: functional; procedure, shortened: as §2
Rattus norvegicus [5] = assay: Compound was evaluated for the hypolipidemic activity at 20 mg/kg per day orally for 14 days on protein content in rat small intestine.; format: functional; conditions: route oral
Procedure, shortened: (§4)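 Male Sprague–Dawley rats were dosed orally for 14 days. Liver, small intestine and a 24-h fecal collection were lipid-extracted. Extracts were assayed for cholesterol (modified Liebermann–Burchard), triglyceride (enzymatic kit), neutral lipids, phospholipids and protein. Values are % of 1% CMC vehicle control, mean ± SD, N = 6.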

[6] = target: Acetyl-coenzyme A synthetase, cytoplasmic (Mus musculus) (UniProt Q9QXG4); assay: In Vivo effect for the hypolipidemic activity on Acetyl-coenzyme A synthetase in CF1 mice after 16 days of oral administration at a dose of 20 mg/kg; format: functional, organism-based; set-up: dose 20 mg/kg; procedure, shortened: as §1
Chain of Acetyl-coenzyme A synthetase, cytoplasmic (Mus musculus) (Q9QXG4 whole entry): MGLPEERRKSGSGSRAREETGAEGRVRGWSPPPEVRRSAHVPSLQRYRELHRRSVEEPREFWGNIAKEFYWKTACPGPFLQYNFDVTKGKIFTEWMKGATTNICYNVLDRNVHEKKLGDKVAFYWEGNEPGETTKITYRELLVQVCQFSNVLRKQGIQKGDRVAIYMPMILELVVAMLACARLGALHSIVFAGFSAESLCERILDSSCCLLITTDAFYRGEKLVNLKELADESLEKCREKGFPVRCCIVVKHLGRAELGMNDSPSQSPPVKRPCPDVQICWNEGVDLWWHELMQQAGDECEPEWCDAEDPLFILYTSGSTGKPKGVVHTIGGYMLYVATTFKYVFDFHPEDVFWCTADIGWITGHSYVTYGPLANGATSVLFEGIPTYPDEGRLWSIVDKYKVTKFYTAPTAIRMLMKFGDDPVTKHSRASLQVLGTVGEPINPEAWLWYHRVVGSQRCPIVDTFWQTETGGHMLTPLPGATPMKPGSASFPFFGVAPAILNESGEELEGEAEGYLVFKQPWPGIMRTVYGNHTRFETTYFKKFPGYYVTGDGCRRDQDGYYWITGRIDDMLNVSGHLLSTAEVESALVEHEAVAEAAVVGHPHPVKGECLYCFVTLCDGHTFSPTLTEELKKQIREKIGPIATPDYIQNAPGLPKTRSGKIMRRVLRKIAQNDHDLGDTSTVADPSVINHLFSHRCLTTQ

[7] = target: T2, Cholesterol 7-alpha-hydroxylase (Cytochrome P450 7A1) (Mus musculus, UniProt Q64505); assay: In vivo effect on Cholesterol 7-alpha-hydroxylase activity in CF1 mice after 16 days at 10 mg/kg oral dose; format: functional, organism-based; set-up: dose 10 mg/kg, route oral; conditions: read-out: Control; procedure, shortened: as §1
T2 sequence (Q64505 whole entry): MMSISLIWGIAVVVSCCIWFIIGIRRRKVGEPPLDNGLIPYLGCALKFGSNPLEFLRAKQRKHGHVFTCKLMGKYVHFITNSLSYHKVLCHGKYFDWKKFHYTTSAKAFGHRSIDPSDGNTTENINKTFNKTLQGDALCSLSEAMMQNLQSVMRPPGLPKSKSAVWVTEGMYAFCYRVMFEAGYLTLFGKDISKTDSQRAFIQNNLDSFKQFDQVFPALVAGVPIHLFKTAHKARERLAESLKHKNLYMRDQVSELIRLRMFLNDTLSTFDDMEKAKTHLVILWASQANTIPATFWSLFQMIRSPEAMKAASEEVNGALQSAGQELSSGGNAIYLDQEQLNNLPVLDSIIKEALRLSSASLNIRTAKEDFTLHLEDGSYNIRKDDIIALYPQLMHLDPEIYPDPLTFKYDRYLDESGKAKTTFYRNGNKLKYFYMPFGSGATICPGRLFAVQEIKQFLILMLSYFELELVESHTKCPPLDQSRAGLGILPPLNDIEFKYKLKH

[8] = target: T2, Cholesterol 7-alpha-hydroxylase (Cytochrome P450 7A1); assay: In vitro percent Cholesterol 7-alpha-hydroxylase activity in mouse CF1 liver microsomes at 200 uM; set-up: species or system Microsome; conditions: read-out: Control; procedure, shortened: as §2
[9] = In Vitro evaluation for the CF1 liver enzyme activity on Acyl cholesterol acyltransferase at concentration 50 uM; procedure, shortened: as §3
Rattus norvegicus [10] = assay: Compound was evaluated for the hypolipidemic activity at 20 mg/kg per day orally for 14 days on neutral lipids content in rat HDL; format: functional; conditions: route oral
Procedure, shortened: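 Male Sprague–Dawley rats (~300 g) were dosed orally each day. Blood was drawn from the abdominal vein. Lipoprotein fractions (chylomicron, VLDL, LDL, HDL) were separated by the Hatch–Lees and Havel methods. Each fraction was assayed for cholesterol, triglyceride (enzymatic kit), neutral lipids, phospholipids and Lowry protein. Values are % of 1% CMC vehicle control, N = 6.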

Rattus norvegicus [11] = assay: Compound was evaluated for the hypolipidemic activity at 20 mg/kg per day orally for 14 days on phospholipids content in rat feces.; format: functional; conditions: route oral; procedure, shortened: as §4

Control (Mus musculus [2]): 11%
Control [3]: 109%
Control [6]: 72%
activity at 384 h [7]: 52%
activity at 200 µM [8]: 113%
Control [9]: 94%
SMILES: COc1ccc(C2C(=O)c3ccccc3C2=O)cc1 [ANISINDIONE]
Control (Mus musculus [1]): 83%
Control (Mus musculus [4]): 36%
Control (Rattus norvegicus [5]): 102%
Control (Rattus norvegicus [10]): 113%
Control (Rattus norvegicus [11]): 100%
